# Compound activity: PubChem BioAssay, Johns Hopkins Ion Channel Center
# TRPC4 potent = TRPC4 (mouse) allosteric potentiation | Q9QUQ5 | HEK293 TRPC4beta/mu-opioid, DAMGO EC20, Fluo-4 Ca2+ flux; active compounds read high | B-score at 10 µM | actives 0.42% (n = 310,000);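 active means B-score of calcium response area above 5 SD of library B-scores, with initial fluorescence ratio within 5 SD of library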;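 further: B-score of integrated fluorescence ratio over time as area under calcium response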
# TRPC6 inh = inhibitors of mouse TRPC6 channel; Q61143; HEK293-TRPC6, membrane potential dye, ACh-evoked depolarization; active compounds read low; B-score at 10 µM; actives 1.1% (n = 310,000); AID 2553;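 active means B-score under library mean minus 3 SD, initial fluorescence not abnormally high, positive integrated signal ratio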;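 further: B-score derived from integrated fluorescence ratio over the kinetic read; more negative B-score means stronger inhibition of depolarization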
# Target sequence (Q61143 whole entry, looked up): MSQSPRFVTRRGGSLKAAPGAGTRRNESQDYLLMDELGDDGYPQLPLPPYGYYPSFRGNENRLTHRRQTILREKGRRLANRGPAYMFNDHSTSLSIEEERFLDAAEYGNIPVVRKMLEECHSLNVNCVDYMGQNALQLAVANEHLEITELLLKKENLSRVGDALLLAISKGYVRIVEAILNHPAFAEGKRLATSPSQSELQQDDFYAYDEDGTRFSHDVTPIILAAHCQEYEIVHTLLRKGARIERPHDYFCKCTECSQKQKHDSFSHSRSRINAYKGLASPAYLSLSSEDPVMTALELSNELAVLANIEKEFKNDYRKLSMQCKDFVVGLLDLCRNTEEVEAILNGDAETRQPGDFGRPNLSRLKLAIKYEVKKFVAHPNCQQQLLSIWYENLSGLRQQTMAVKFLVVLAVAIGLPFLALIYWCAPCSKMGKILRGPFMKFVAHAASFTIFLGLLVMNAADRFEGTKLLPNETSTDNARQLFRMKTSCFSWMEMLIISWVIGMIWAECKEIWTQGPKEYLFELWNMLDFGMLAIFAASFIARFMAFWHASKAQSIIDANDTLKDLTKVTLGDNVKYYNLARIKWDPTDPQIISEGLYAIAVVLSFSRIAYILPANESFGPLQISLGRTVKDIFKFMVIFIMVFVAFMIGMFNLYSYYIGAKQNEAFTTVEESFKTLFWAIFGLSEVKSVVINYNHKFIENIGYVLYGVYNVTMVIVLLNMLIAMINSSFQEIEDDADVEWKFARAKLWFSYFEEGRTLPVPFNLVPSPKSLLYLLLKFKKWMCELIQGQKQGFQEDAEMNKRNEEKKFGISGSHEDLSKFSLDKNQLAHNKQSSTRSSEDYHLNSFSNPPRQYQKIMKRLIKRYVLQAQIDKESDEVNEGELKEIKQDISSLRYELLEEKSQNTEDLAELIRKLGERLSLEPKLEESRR
# TRPC4 act = opens the mouse TRPC4 cation channel; Q9QUQ5; HEK293 TRPC4beta/mu-opioid, Fluo4 calcium fluorescence; active compounds read high; B-score at 10 µM; actives 0.49% (n = 310,000);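 active means B-score above 5 SD of library B-scores, and initial fluorescence ratio not above library mean plus 5 SD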;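 further: positive B-score marks a calcium rise read as TRPC4 activation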
#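 System – HEK293 cells stably co-expressing mouse TRPC4beta and mu-opioid receptor · Signal – Fluo4 calcium-sensitive dye fluorescence, kinetic, 1 Hz baseline · Benchmarks – buffer (low) and maximal DAMGO (high) · Read-out – B score of integrated fluorescence ratio per well · Incubation – dye loading 45 min room temperature, 110 s kinetic read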
# TRPC6 activator = activates the mouse TRPC6 cation channel; B-score at 10 µM; actives 0.13% (n = 310,000); HEK293-TRPC6 membrane potential dye fluorescence; active compounds read high; AID 2550;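 active means B-score of the integrated fluorescence ratio above library mean plus 3 SD, and starting fluorescence ratio within library mean plus 5 SD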;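 further: higher score means more depolarization so channel activation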
# TRPC4 inh = TRPC4 (mouse) channel inhibition | Q9QUQ5 | HEK293 TRPC4beta/mu-opioid, DAMGO-evoked Fluo4 calcium flux; active compounds read low | B-score at 10 µM | actives 0.39% (n = 300,000);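 active means B-score over 3 SD under the library average, no early fluorescence shift, positive overall ratio signal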
#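 Test system – stable TRPC4beta/mu-opioid receptor HEK293 cells · Probe or stimulus – DAMGO, a submaximal dose followed by a maximal one · Dosing – one concentration per compound · Signal – Fluo4 calcium fluorescence by kinetic imaging, 5 s 1 Hz baseline · Evaluation – per-well B score of integrated baseline-normalized Fluo4 ratio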
# TRPC4 sel inh 2 = second check of whether TRPC6 inhibitors also affect mouse TRPC4 | actives 42% (n = 920) | inhibition, % at 10 µM | shares compounds with TRPC6 inh | HEK293 TRPC4/MOR, membrane potential dye fluorescence; channel activated by saturating DAMGO dose;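 active means compounds whose fluorescence signal differed from control wells by over 3 SD, either direction, in both duplicate plates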
# TRPC4 spec = selectivity of TRPC6 inhibitors: effect on mouse TRPC4 | shares compounds with TRPC6 inh | actives 61% (n = 920) | activity change, negative = inhibition, % at 10 µM | AID 2777 | HEK293 TRPC4/mu-opioid, membrane potential fluorescence;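 active means rise or fall in signal beyond 3 SD of buffer-only wells in both replicate plates, either sign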;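 further: integrated kinetic ratio of fluorescence range over baseline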
# HEK293 MPD ctr 2-1 = second counter-screen for TRPC6 inhibitors: parental HEK293 cells; shares compounds with TRPC6 inh; parental HEK293 membrane potential dye fluorescence; maximal acetylcholine challenge after compound addition; signal change vs control, % at 10 µM; actives 31% (n = 920); AID 2779;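 active means membrane potential signal moving either way by over 3 SD of the maximum-effect control, in both duplicate plates, meaning non-specific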
# HEK293 MPD ctr-1 = counter-screen for TRPC6 inhibitors: effect in parental HEK293 cells; shares compounds with TRPC6 inh; parental HEK293 membrane potential dye fluorescence; membrane potential signal change, % at 10 µM; actives 60% (n = 920); AID 2780;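 active means membrane potential signal shifting up or down by more than 3 SD of buffer-only wells, on both duplicate plates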
# HEK293 MPD ctr-2 = checks TRPC6 modulator effects in parental HEK293 cells | shares compounds with TRPC6 inh | membrane potential dye fluorescence | membrane potential signal change, % at 10 µM | actives 51% (n = 2,400);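 active means membrane potential signal moves up or down beyond 5 SD from buffer-only wells, on both duplicate plates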
# HEK293 MPD ctr 2-2 = second check of TRPC6 modulator effects in parental HEK293 cells; shares compounds with TRPC6 inh; membrane potential dye fluorescence; after compound, maximal acetylcholine stimulation; inhibition, % at 10 µM; actives 14% (n = 2,400); AID 488926;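 active means membrane potential signal drops by more than 5 SD from the mean control signal, in both duplicate plates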;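 further: plate controls were acetylcholine ECmax control wells for no effect and buffer only wells for full effect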
# TRPC4 ctr mod = mouse TRPC4 off-target activity of TRPC6 modulators. shares compounds with TRPC6 inh. HEK293 TRPC4/mu-opioid, membrane potential fluorescence. percent change from control (negative = decrease, positive = increase), % at 10 µM. actives 69% (n = 2,400). AID 488927;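 active means membrane potential signal moved up or down beyond 5 SD of buffer control wells, in both duplicate plates, actives on both sides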;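 further: plate controls were assay buffer wells for no effect and DAMGO maximal-effect wells for full effect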
# TRPC4/MOR inh 2 = mouse TRPC4 off-target activity of TRPC6 modulators, second screen | inhibition, % at 10 µM | AID 488928 | HEK293 TRPC4/mu-opioid, membrane potential dye fluorescence; stimulated with maximal-effect DAMGO | shares compounds with TRPC6 inh | actives 55% (n = 2,400);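 active means drop in membrane potential signal beyond 5 SD of the control wells in both duplicate plates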;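 further: TRPC4 counter screen for TRPC6 hits run under conditions tuned for TRPC6 not TRPC4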
# TRPC6 block conf = confirmation of mouse TRPC6 inhibitors. shares compounds with TRPC6 inh. HEK293-TRPC6, membrane potential dye, ACh-evoked depolarization. inhibition, % at 10 µM. actives 43% (n = 3,300);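 active means fluorescence ratio falls more than 5 SD below the full-stimulation control mean, in both duplicate runs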;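 further: integrated fluorescence ratio of peak minus minimum over baseline after agonist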
# TRPC6 act confirm = confirmation of mouse TRPC6 activators | shares compounds with TRPC6 inh | HEK293-TRPC6 membrane potential dye fluorescence, FDSS | activation, % at 10 µM | actives 11% (n = 2,800);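 active means ratio signal rise beyond 5 SD above unstimulated control wells' mean, seen in both duplicate runs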;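 further: plate controls were buffer EC0 wells for no effect and acetylcholine ECmax response for full effect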
# The depositor's hits bear a star; i = inactive; · = no result shown; + = active, no number. Only some compounds are listed: those with a hit (about 2.3% of all), similar ones and a draw of the others.
SMILES,TRPC4 potent,TRPC6 inh,TRPC4 act,TRPC6 activator,TRPC4 inh,HEK293 MPD ctr-2,HEK293 MPD ctr 2-2,TRPC4 ctr mod,TRPC4/MOR inh 2,TRPC6 block conf,TRPC6 act confirm,others
Cc1c(NC(=O)C2(c3ccccc3)CCOCC2)c(=O)n(-c2ccccc2)n1C,i,i,i,i,i,·,·,·,·,·,·,
COc1ccc(-c2nc(C(=O)NCCCN3CCOCC3)cc3c2[nH]c2ccccc23)cc1OC,i,-5.6*,i,i,i,i,i,-18%*,67%*,46%*,i,
O=C(CC1C(=O)NCCN1CC1CCCCC1)NCc1ccc(F)cc1 (stereo unspecified),i,i,i,i,i,·,·,·,·,·,·,
O=C(CN1CCCCC1)Nc1cccc(Br)c1,i,i,i,i,i,·,·,·,·,·,·,
CCCCCCc1ccc(N2C[C@H](CCCCC)[C@@H](CC(=O)NCc3ccccc3)C2=O)cc1,i,i,i,22*,i,344%*,i,77%*,i,i,169%*,
Cc1cc(OCC(=O)O/N=C(\N)Cc2cccs2)ccc1Br,i,-9.8*,i,i,i,·,·,·,·,i,i,TRPC4 sel inh 2=i;TRPC4 spec=i;HEK293 MPD ctr 2-1=i;HEK293 MPD ctr-1=i
Cn1c(CCN2CCCCC2)nc2cc([N+](=O)[O-])ccc21,i,-5.8*,i,i,i,-200%*,i,-32%*,38%*,i,i,
CCN(CC)c1ccc(S(=O)(=O)N(CC)CC)cc1NC(=O)C1CCCC1,i,-14*,i,21*,i,182%*,i,34%*,36%*,116%*,162%*,
COc1ccc(NC(=O)Nc2c(C)n(C)n(-c3ccccc3)c2=O)c(OC)c1,i,-5*,i,i,i,i,i,i,i,i,i,
Cc1ccc(NC(=O)CCC(=O)n2nc(C)cc2C)c(C)c1,i,-5.9*,i,i,i,i,i,i,i,i,i,
CC(Oc1ccc2c3c(c(=O)oc2c1)CCC3)C(=O)NCc1ccccn1 (stereo unspecified),i,i,i,i,i,·,·,·,·,·,·,
CC1CCN(C2=C(NS(=O)(=O)c3ccc(Br)cc3)C(=O)c3ccccc3C2=O)CC1,i,i,i,i,i,·,·,·,·,·,·,
CCOC(=O)c1c(NC(=O)Cn2cnc([N+](=O)[O-])n2)sc(C)c1C,i,i,i,i,i,·,·,·,·,·,·,
COc1cc(N/C(N)=N/c2nc(C)cc(C)n2)c(OC)cc1Cl,i,-8.2*,i,i,i,·,·,·,·,90%*,i,TRPC4 sel inh 2=i;TRPC4 spec=-11%*;HEK293 MPD ctr 2-1=i;HEK293 MPD ctr-1=-170%*
O=C(N/N=C/c1cc(Br)cc(Br)c1O)c1cccc(S(=O)(=O)N2CCOCC2)c1,i,-5.7*,i,i,i,i,i,26%*,i,i,i,
CC(Oc1cccc(Cl)c1)C(=O)Nc1cc(S(=O)(=O)N2CCOCC2)ccc1N1CCCCC1 (stereo unspecified),i,i,i,i,i,·,·,·,·,·,·,
CC(C)CC(NS(=O)(=O)OCC(Cl)(Cl)Cl)c1ccccc1 (stereo unspecified),i,i,i,i,·,·,·,·,·,·,·,
Cc1cc(-c2ccc(C)c(S(=O)(=O)NCC3CCN(Cc4ccccc4F)CC3)c2)on1,i,-5*,i,i,i,i,i,i,76%*,36%*,i,
Cc1cccn2c(=O)c3cc(C(=O)NCc4ccco4)c(=N)n(C4CCCCC4)c3nc12,i,-6.8*,i,i,i,-160%*,i,-38%*,34%*,i,i,
Cc1ccc([N+](=O)[O-])cc1N=Nc1c(-c2ccc([N+](=O)[O-])cc2)[nH]n(C(N)=S)c1=O,i,-6.4*,i,i,i,i,i,i,48%*,48%*,i,
Oc1c(C(Nc2ccccn2)c2ccccn2)ccc2cccnc12 (stereo unspecified),i,-6.2*,i,i,i,i,i,9.5%*,i,40%*,i,
O=C1NC(=S)SC1=C1CCCCCC1,i,i,i,i,i,·,·,·,·,·,·,
CCOc1ccccc1NC(=O)c1cc(S(=O)(=O)NCc2ccco2)ccc1F,i,i,i,i,i,·,·,·,·,·,·,
O=C(Cc1ccccc1)NC(NC(=O)Cc1ccccc1)c1cccc([N+](=O)[O-])c1,i,i,i,i,i,·,·,·,·,·,·,
Cc1ccc(S(=O)(=O)Nc2cccc(C(=O)NC3CCN(Cc4ccccc4)CC3)c2)cc1F,i,i,i,i,i,·,·,·,·,·,·,
COc1ccc(C2NC(=O)NC(O)(C(F)(F)F)C2C(=O)c2ccc(C)cc2)cc1 (stereo unspecified),i,-9.6*,i,i,i,·,·,·,·,65%*,i,TRPC4 sel inh 2=i;TRPC4 spec=i;HEK293 MPD ctr 2-1=14%*;HEK293 MPD ctr-1=i
CCOC(=O)c1cnc2c(OC)cccc2c1NCc1cccnc1,i,-7.5*,i,i,i,·,·,·,·,83%*,i,TRPC4 sel inh 2=i;TRPC4 spec=i;HEK293 MPD ctr 2-1=-15%*;HEK293 MPD ctr-1=i
CCCOc1ccc(NC(=O)CC2C(=O)N(CC)C(=S)N2CCNC(C)=O)cc1 (stereo unspecified),i,i,i,i,i,·,·,·,·,·,·,
C=CCN(C(=O)Cn1nnc2ccccc21)C(C(=O)NCCOC)c1ccc(OC)cc1OC (stereo unspecified),i,i,i,i,i,·,·,·,·,·,·,
CCc1noc(C)c1C(=O)N(C)CC(=O)Nc1ccc(F)c(F)c1F,i,i,i,i,i,·,·,·,·,·,·,
